Active and inactive are the calls of the source. The rule behind the calls is not given here.
How the values were obtained:
SK-BR-3 [1] = assay: Antiproliferative activity against human SK-BR-3 cells assessed as inhibition of cell growth incubated for 72 hrs by MTS assay; format: functional, cell-based; settings: SK-BR-3, 72 h
Summary of the method: (§1)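 Cells were grown at 37°C under 5% CO₂: PC3 in RPMI-1640, MDA-MB-231 in DMEM, and SKBr3 in McCoy's. They were seeded at 2000 cells/well and left for 24 h, then exposed for 72 h to varying concentrations or vehicle (0.5% DMSO final). Viability was read by MTS/PES absorbance at 490 nm relative to control. IC50 came from concentration-response curves; values are means ± SD of two independent experiments.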

PC-3 = assay: Antiproliferative activity against human PC-3 cells assessed as inhibition of cell growth incubated for 72 hrs by MTS assay; format: functional, cell-based; settings: PC-3, 72 h; summary of the method: as §1
MDA-MB-231 = assay: Antiproliferative activity against human MDA-MB-231 cells assessed as inhibition of cell growth incubated for 72 hrs by MTS assay; format: functional, cell-based; settings: MDA-MB-231, 72 h; summary of the method: as §1
SK-BR-3 [2] = assay: Antiproliferative activity against human SK-BR-3 cells; format: functional, cell-based
Summary of the method: as §1, with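 “They” for “Cells were grown at 37°C under 5% CO₂: PC3 in RPMI-1640, MDA-MB-231 in DMEM, and SKBr3 in McCoy's. They”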

[3] = target: T1, Heat shock protein HSP90 (Homo sapiens) (UniProt P07900+P08238); assay: Inhibition of C-terminal HSP90 in human SK-BR-3 cells assessed as HER-2 degradation incubated for 24 hrs by Western blot analysis; format: cell-based; settings: dose 0.1-10 µM
Summary of the method: (§2)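 SKBr3 cells were seeded at 700,000/well and grown to ~80% confluency. They were treated for 24 h with compound or vehicle (1% DMSO), then lysed in Triton/SDS buffer with protease and phosphatase inhibitors. Protein (20 ug, BCA-normalized) was run on 10% SDS-PAGE and transferred to PVDF. Blots were probed overnight at 4°C with 1:1000 anti-HER2, Hsp70, Hsp90, Akt, CDK6 or β-actin, then detected by HRP secondary and ECL.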

[4] = target: T1, Heat shock protein HSP90 (Homo sapiens); assay: Inhibition of C-terminal HSP90 in human SK-BR-3 cells assessed as reduction in HSR induction with constant Hsp70 level at 0.1 to 10 uM incubated for 24 hrs by Western blot analysis; format: cell-based; settings: dose 0.1-10 µM; summary of the method: as §2
[5] = target: T1, Heat shock protein HSP90 (Homo sapiens); assay: Inhibition of C-terminal HSP90 in human SK-BR-3 cells at 0.1 to 10 uM incubated for 24 hrs by Western blot analysis; settings: dose 0.1-10 µM
SK-BR-3 [6] = assay: Effect on HSP90 independent beta-actin protein level in human SK-BR-3 cells at 0.1 to 10 uM incubated for 24 hrs by Western blot analysis; format: functional, cell-based; settings: dose 0.1-10 µM; summary of the method: as §2

Row | IC50 (SK-BR-3 [1]) | IC50 (PC-3) | IC50 (MDA-MB-231) | IC50 (SK-BR-3 [2]) | inhibition [3] | inhibition [4] | inhibition [5] | Compound | Activity (SK-BR-3 [6])
1 | > 50 µM | > 50 µM | > 50 µM |  |  |  |  | COC(=O)C1CCC(Oc2ccc(CCNC(=O)c3ccc(OC)c(-c4cccc(OC)c4)c3)c(-c3cccc(F)c3)c2)CC1 (stereo unspecified) | 
2 | > 50 µM | > 50 µM | > 50 µM |  |  |  |  | CCCC1CCC(Oc2ccc(CCNC(=O)c3ccc(OC)c(-c4cccc(OC)c4)c3)c(-c3cccc(F)c3)c2)CC1 (stereo unspecified) | 
3 | > 50 µM | > 50 µM | > 50 µM |  |  |  |  | CC(C)=CCc1cc(C(=O)NCCc2ccc(OC3CCC(SCc4ccccc4)CC3)cc2-c2cccc(F)c2)ccc1O (stereo unspecified) | 
4 |  |  |  | > 50 µM |  |  |  | CC(=O)NCCc1ccc(OC2CCC(OCc3ccccc3)CC2)cc1-c1cccc(F)c1 (stereo unspecified) | 
5 | > 50 µM | > 50 µM | > 50 µM |  |  |  |  | COc1cccc(-c2cc(C(=O)NCCc3ccc(OC4CCOCC4)cc3-c3cccc(F)c3)ccc2OC)c1 | 
6 | > 50 µM | > 50 µM | > 50 µM |  |  |  |  | COc1cccc(-c2cc(C(=O)NCCc3ccc(OC4CCC(CSc5ccccc5)CC4)cc3-c3cccc(F)c3)ccc2OC)c1 (stereo unspecified) | 
7 | > 50 µM | > 50 µM | > 50 µM |  |  |  |  | COc1cccc(-c2cc(C(=O)NCCc3ccc(OC4CCC(OCc5ccccc5)CC4)cc3-c3cccc(F)c3)ccc2OC)c1 (stereo unspecified) | 
8 | 0.9 µM | 3.08 µM | 3.29 µM |  | Dose-Dependent Effect | Active | Active | COc1cccc(-c2cc(C(=O)NCCc3ccc(OC4CCNCC4)cc3-c3cccc(F)c3)ccc2OC)c1 | inactive
9 | > 50 µM | > 50 µM | > 50 µM |  |  |  |  | CNC(=O)C1CCC(Oc2ccc(CCNC(=O)c3ccc(OC)c(-c4cccc(OC)c4)c3)c(-c3cccc(F)c3)c2)CC1 (stereo unspecified) | 
10 | > 50 µM | > 50 µM | > 50 µM |  |  |  |  | COc1cccc(-c2cc(C(=O)NCCc3ccc(OC4CCC(Cc5ccccc5)CC4)cc3-c3cccc(F)c3)ccc2OC)c1 (stereo unspecified) | 
11 | > 50 µM | > 50 µM | > 50 µM |  |  |  |  | COc1cccc(-c2cc(C(=O)NCCc3ccc(OC4CCC(CNc5ccccc5)CC4)cc3-c3cccc(F)c3)ccc2OC)c1 (stereo unspecified) | 
12 | 0.56 µM | 11 µM | 6.37 µM |  |  |  |  | CCCN1CCC(Oc2ccc(CCNC(=O)c3ccc(OC)c(-c4cccc(OC)c4)c3)c(-c3cccc(F)c3)c2)CC1 | 
13 | > 50 µM | > 50 µM | > 50 µM |  |  |  |  | COc1cccc(-c2cc(C(=O)NCCc3ccc(OC4CCC(COc5ccccc5)CC4)cc3-c3cccc(F)c3)ccc2OC)c1 (stereo unspecified) | 
14 | > 50 µM | > 50 µM | > 50 µM |  |  |  |  | COc1cccc(-c2cc(C(=O)NCCc3ccc(OC4CCC(CCc5ccccc5)CC4)cc3-c3cccc(F)c3)ccc2OC)c1 (stereo unspecified) | 
15 | 15.3 µM | 8.07 µM | 35.1 µM |  |  |  |  | COc1cccc(-c2cc(C(=O)NCCc3ccc(OCCCB4OC(C)(C)C(C)(C)O4)cc3-c3cccc(F)c3)ccc2OC)c1 | 
16 | > 50 µM | > 50 µM | > 50 µM |  |  |  |  | CC(C)=CCc1cc(C(=O)NCCc2ccc(OC3CCC(Cc4ccccc4)CC3)cc2-c2cccc(F)c2)ccc1O (stereo unspecified) | 
17 | > 50 µM | > 50 µM | > 50 µM |  |  |  |  | CC(C)=CCc1cc(C(=O)NCCc2ccc(OC3CCC(CCc4ccccc4)CC3)cc2-c2cccc(F)c2)ccc1O (stereo unspecified) | 
18 | 6.43 µM | 12.7 µM | 7.35 µM |  |  |  |  | C=CCN1CCC(Oc2ccc(CCNC(=O)c3ccc(OC)c(-c4cccc(OC)c4)c3)c(-c3cccc(F)c3)c2)CC1 | 
19 | > 50 µM | > 50 µM | > 50 µM |  |  |  |  | COc1cccc(-c2cc(C(=O)NCCc3ccc(OC4CCN(Cc5ccccc5)CC4)cc3-c3cccc(F)c3)ccc2OC)c1 | 
20 | 21.6 µM | 13.3 µM | 36.6 µM |  |  |  |  | COc1cccc(-c2cc(C(=O)NCCc3ccc(OCCCB(O)O)cc3-c3cccc(F)c3)ccc2OC)c1 | 
21 | > 50 µM | > 50 µM | > 50 µM |  |  |  |  | COc1cccc(-c2cc(C(=O)NCCc3ccc(OC4CCC(C(=O)Nc5ccccc5)CC4)cc3-c3cccc(F)c3)ccc2OC)c1 (stereo unspecified) | 
22 | > 50 µM | > 50 µM | > 50 µM |  |  |  |  | COc1cccc(-c2cc(C(=O)NCCc3ccc(OC4CCC(SCc5ccccc5)CC4)cc3-c3cccc(F)c3)ccc2OC)c1 (stereo unspecified) | 
23 | > 50 µM | > 50 µM | > 50 µM |  |  |  |  | COc1cccc(-c2cc(C(=O)NCCc3ccc(OC4CCCCC4)cc3-c3cccc(F)c3)ccc2OC)c1 | 
24 | > 50 µM | > 50 µM | > 50 µM |  |  |  |  | COc1cccc(-c2cc(C(=O)NCCc3ccc(OC4CCC(C(=O)Oc5ccccc5)CC4)cc3-c3cccc(F)c3)ccc2OC)c1 (stereo unspecified) | 
25 | 6.6 µM | 13.5 µM | 8.46 µM |  |  |  |  | CCN1CCC(Oc2ccc(CCNC(=O)c3ccc(OC)c(-c4cccc(OC)c4)c3)c(-c3cccc(F)c3)c2)CC1 | 
26 | 3.46 µM | 6.6 µM | 4.87 µM |  |  |  |  | COc1cccc(-c2cc(C(=O)NCCc3ccc(OC4CCN(C)CC4)cc3-c3cccc(F)c3)ccc2OC)c1 | 
27 | > 50 µM | > 50 µM | > 50 µM |  |  |  |  | COc1cccc(-c2cc(C(=O)NCCc3ccc(OC4CCC(C(F)(F)Oc5ccccc5)CC4)cc3-c3cccc(F)c3)ccc2OC)c1 (stereo unspecified) | 
28 | 6.61 µM | 13.6 µM | 9.35 µM |  |  |  |  | COc1cccc(-c2cc(C(=O)NCCc3ccc(OC4CCN(C(C)C)CC4)cc3-c3cccc(F)c3)ccc2OC)c1 | 

— ChEMBL document CHEMBL5344476, “Development of Hsp90 C-terminal inhibitors with noviomimetics that manifest anti-proliferative activities” (RSC Med Chem, 2024)
